In data set [1] the test system is Rattus norvegicus. The data set is described as follows: Antidyslipidemic activity in ZDF rat assessed as LDL/IgHDL level at 30 mg/kg for 9 days by FPLC analysis (reference value: 17.8 mg/dL). Format: functional, Zucker.
Data set [2] can be described thus: AUC (0 to 24 hrs) in Sprague-Dawley rat at 1 mg/kg, iv by LC-MS/MS analysis. More on the design: dose 1 mg/kg, time < 24 hr, route intravenous. The conditions noted are these: in vivo. Format: ADME, organism-based. The procedure, abridged:
(§1)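 Sprague Dawley rats, Beagle dogs and Cynomolgus monkeys were dosed IV at 1 mg/kg (rat, dog) or 0.91 mpk (monkey) in 5% Solutol/5% EtOH in saline. Oral/nasogastric dosing was 3 mpk in 1.0% CMC/0.25% PS80/0.05% antifoam in purified water. Samples were processed to plasma and analysed by LC-MS/MS; values are mean ± SD, N=2-3.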

The nature of data set [3]: Terminal half life in Sprague-Dawley rat at 3 mg/kg, po by LC-MS/MS analysis. Format: ADME, organism-based. The conditions noted are these: in vivo, read-out: beta t1/2 (converted). In short, it runs like this: (§2)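 Oral/nasogastric dosing at 3 mpk in 1.0% CMC/0.25% PS80/0.05% antifoam in purified water. Plasma samples collected and analyzed by LC-MS/MS; parameters reported as mean ± SD, N=2-3.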

In data set [4] the test system is Mus musculus. Nature of the data set: Antidyslipidemic activity in western-diet fed mouse expressing LDL-receptor (-/-) assessed as decrease in triglyceride level at 3 mg/kg qd for a week administered via gavage […]. The conditions noted are these: po. Format: functional. The procedure, abridged: (§3)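 Male LDLR null mice, six per group, were gavaged once daily for one week with compound (in situ sodium salt) or vehicle (5% Solutol, 5% EtOH, 1% wt/v CMC) at 5 mL/kg. On day 7 they were bled by cardiac puncture under CO2 anaesthesia. Serum cholesterol and triglycerides were measured enzymatically on a clinical chemistry analyser (mean ± SD, n=6). ED50 was obtained by nonlinear regression.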

Data set [5] deals with Mus musculus. Nature of the data set: Antidyslipidemic activity in western-diet fed mouse expressing LDL-receptor (-/-) assessed as decrease in total cholesterol level at 30 mg/kg qd for a week administered via gavage […]. Format: functional. The conditions noted are these: po. In short, it runs like this: as §3
Data set [6] has as its system Mus musculus. Nature of the data set: Antidyslipidemic activity in western-diet fed mouse expressing LDL-receptor (-/-) assessed as decrease in very-low density lipoprotein level at 3 mg/kg qd for a week administered via gavage by FPLC analysis. To be noted: po. Format: functional. In short, it runs like this: (§4)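 LDLR null male mice, six per group, were dosed by gavage once daily for one week (vehicle 5% Solutol, 5% EtOH, 1% wt/v CMC; 5 mL/kg). Serum was collected by cardiac puncture on day 7 under CO2 anaesthesia. Pooled serum from each treatment group was fractionated by FPLC to quantify VLDL and LDL.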

Data set [7] has as its system Mus musculus. Nature of the data set: Antidyslipidemic activity in western-diet fed mouse expressing LDL-receptor (-/-) assessed as decrease in low density lipoprotein level at 10 mg/kg qd for a week administered via gavage by FPLC analysis. Format: functional. To be noted: po. In short, it runs like this:
as §4

The test system of data set [8] is Rattus norvegicus. Nature of the data set: Antidyslipidemic activity in ZDF rat assessed as VLDL level at 30 mg/kg for 9 days by FPLC analysis (reference value: 35 mg/dL). Format: functional, Zucker.
Data set [9] deals with Rattus norvegicus. The data set is described as follows: Antidyslipidemic activity in ZDF rat assessed as LDL/IgHDL level at 3 mg/kg for 9 days by FPLC analysis (reference value: 17.8 mg/dL). Format: functional, Zucker.
Data set [10] is described as follows: AUC (0 to 24 hrs) in cynomolgus monkey at 3 mg/kg, po by LC-MS/MS analysis. Format: ADME, organism-based, Macaca fascicularis. Also noted: time < 24 hr, dose 3 mg/kg, route oral. To be noted: in vivo. In short, it runs like this:
as §1

The nature of data set [11]: Terminal half life in cynomolgus monkey at 3 mg/kg, po by LC-MS/MS analysis. Format: ADME, organism-based, Macaca fascicularis. The conditions noted are these: in vivo, read-out: beta t1/2 (converted). The procedure, abridged:
as §2

Data set [12] can be described thus: Cmax in cynomolgus monkey at 3 mg/kg, po by LC-MS/MS analysis. Format: ADME, organism-based, Macaca fascicularis. Also noted: dose 3 mg/kg, route oral. The conditions noted are these: in vivo. In short, it runs like this:
as §1

Data set [13] can be described thus: Half life in human at 75 to 600 mg. Format: ADME, organism-based. The conditions noted are these: in vivo. In short, it runs like this: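 Healthy subjects (two cohorts of 9) received single oral doses in a double-blind, placebo-controlled, 2-cohort, 3-period dose-escalation study at one site. Doses covered 5 to 600 mg. Half-life was taken as the mean over the 75–600 mg range.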

Data set [14] addresses T1, Androgen receptor (Homo sapiens, UniProt P10275).
T1 sequence (P10275 whole entry): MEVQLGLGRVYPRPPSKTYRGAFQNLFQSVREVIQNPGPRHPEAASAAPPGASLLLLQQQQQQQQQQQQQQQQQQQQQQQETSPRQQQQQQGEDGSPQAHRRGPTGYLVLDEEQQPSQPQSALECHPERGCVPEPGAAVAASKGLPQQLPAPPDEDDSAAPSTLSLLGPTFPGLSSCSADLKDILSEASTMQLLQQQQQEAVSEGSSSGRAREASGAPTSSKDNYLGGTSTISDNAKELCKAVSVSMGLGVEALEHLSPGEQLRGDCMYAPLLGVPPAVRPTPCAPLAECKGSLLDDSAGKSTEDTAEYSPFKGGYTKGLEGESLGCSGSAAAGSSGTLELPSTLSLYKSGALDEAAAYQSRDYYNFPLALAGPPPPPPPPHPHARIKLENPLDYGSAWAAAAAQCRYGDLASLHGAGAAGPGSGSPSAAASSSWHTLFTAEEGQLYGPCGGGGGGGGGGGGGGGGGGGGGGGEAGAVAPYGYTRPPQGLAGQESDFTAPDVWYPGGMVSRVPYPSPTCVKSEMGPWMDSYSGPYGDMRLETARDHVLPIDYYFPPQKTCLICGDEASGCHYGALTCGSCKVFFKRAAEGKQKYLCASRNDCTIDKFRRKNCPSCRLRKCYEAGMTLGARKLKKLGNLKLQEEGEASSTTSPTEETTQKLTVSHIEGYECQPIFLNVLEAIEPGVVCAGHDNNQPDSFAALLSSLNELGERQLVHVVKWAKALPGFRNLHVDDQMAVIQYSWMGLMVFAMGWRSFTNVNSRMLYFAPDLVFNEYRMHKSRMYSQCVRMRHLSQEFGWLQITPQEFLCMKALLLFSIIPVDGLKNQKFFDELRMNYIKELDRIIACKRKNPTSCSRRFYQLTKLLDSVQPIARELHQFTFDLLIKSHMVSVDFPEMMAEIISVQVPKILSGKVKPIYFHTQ
Nature of the data set: Agonist activity at androgen receptor (unknown origin) expressed in HEK293 cells assessed as transcriptional activation. Format: cell-based.

One may read the AUC(0-t) as the area under the concentration-time curve up to a stated or last time point. Usually inhibition in vivo stands for how much of the control response was suppressed. By Cmax is commonly meant the highest concentration seen after dosing. The term EC50 denotes the concentration giving half of the maximal effect. For `Cn1cc(C(=O)O)c2ccc(N3CCC(OCc4c(-c5c(Cl)cccc5Cl)noc4C4CC4)CC3)cc21` [TERN-101], the Activity worked out at 18.6 mg/dL in data set [1], 13.2 mg/dL in data set [8] and 10.8 mg/dL in data set [9]. Moreover, the AUC(0-t) at 24 h in data set [2] came to 577 ng·h/mL; in [10], 1810 ng·h/mL. Moreover, the half-life in data set [3] is 2 h; in data set [11] it was 9 h; in data set [13] it was 16.9 h. Further, the inhibition in vivo at 3 mg/kg in data set [4] turned out to be 46%; in data set [6], 78%. For the same molecule, the inhibition in vivo at 30 mg/kg in data set [5] was 83%. Moreover, the inhibition in vivo at 10 mg/kg in data set [7] was determined as 50%. The molecule further registered a Cmax in [12] of 221 ng/mL. Further, the EC50 in data set [14] is more than 10 µM.
